Source: ChEMBL document CHEMBL2057141, “Imidazolopiperazines: lead optimization of the second-generation antimalarial agents” (J Med Chem, 2012)

Assays:
[1] = test system: Mus musculus; test: AUC (0 to 24 hrs) in Balb/c mouse at 5 mg/kg, iv; assay type: ADME, organism-based, Plasma; parameters: time < 24 hr, dose 5 mg/kg, route intravenous; settings: in vivo
Summary of the method: (§1)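 Male Balb/c mice (n = 3 per group). Compound as a 2.5 mg/mL solution in PEG300/D5W 3:1, filtered. Given by lateral tail vein at 5 mg/kg (2 mL/kg) or orally at 20 mg/kg (8 mL/kg). Six serial 50 μL retro-orbital blood samples to 24 h, heparinized plasma. Plasma extracted with acetonitrile:methanol 3:1 with internal standard, LC-MS/MS. Noncompartmental analysis; F = AUCpo×dose_iv/AUCiv×dose_po.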

[2] = Clearance in Balb/c mouse plasma at 5 mg/kg, iv; assay type: ADME, organism-based; parameters: dose 5 mg/kg, route intravenous; summary of the method: as §1
[3] = test system: Rattus norvegicus; test: (§2) Cmax in Wistar rat at 10 mg/kg, po; assay type: ADME, organism-based; parameters: dose 10 mg/kg, route oral; settings: in vivo, BLD = below limit of detection
Summary of the method: (§3)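 Rat snapshot PK: two Wistar rats dosed orally at 10 mg/kg, formulated at 2.5 mg/mL in 75% PEG300/25% D5W. Blood (100 μL) taken at 0.5, 1, 3 and 5 h post dose. Plasma pooled by sampling time, then analysed by LC-MS/MS.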

[4] = Half life in Balb/c mouse at 5 mg/kg, iv; assay type: ADME, organism-based; parameters: dose 5 mg/kg, route intravenous; settings: in vivo; summary of the method: as §1
[5] = Permeability of the compound by PAMPA; assay type: ADME
Summary of the method: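 PAMPA in 96-well filter plates. Permeated compound quantified by UV absorbance at 260–290 nm. Reported as percentage absorbed.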

[6] = test system: Mus musculus; test: Oral bioavailability in Balb/c mouse at 20 mg/kg; assay type: ADME, organism-based; settings: in vivo; summary of the method: as §1
[7] = test system: Plasmodium falciparum; test: Antimalarial activity against Plasmodium falciparum 3D7 after 72 hrs by SYBR green fluorescence assay; assay type: functional, organism-based; settings: 3D7, 72 h
Summary of the method: (§4)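 P. falciparum grown in O+ erythrocytes, screened in medium without human serum plus 0.5% Albumax II. Twelve-point half-log dilutions up to 10 μM final. 0.3% parasitemia, 2.5% hematocrit; 72 h at 37 °C under low-oxygen gas. Lysis buffer with SYBR Green added, 24 h at 25 °C, fluorescence read at 485/530 nm.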

[8] = test system: Plasmodium falciparum; test: Antimalarial activity against Plasmodium falciparum W2 after 72 hrs by SYBR green fluorescence assay; assay type: functional, organism-based; settings: W2, 72 h; summary of the method: as §4
[9] = Apparent permeability across basolateral to apical side in human Caco2 cells by LC/MS analysis; assay type: ADME, cell-based; settings: Caco-2
Summary of the method: (§5)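 Caco-2 monolayers in 96-well format. Compound measured in apical and basolateral chambers by LC/MS, giving Papp in the A–B and B–A directions. Values reported in cm/s × 10⁶.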

[10] = Half life in Balb/c mouse at 20 mg/kg, po; assay type: ADME, organism-based; parameters: dose 20 mg/kg, route oral; settings: in vivo; summary of the method: as §1
[11] = test system: Plasmodium berghei; test: Antimalarial activity against Plasmodium berghei ANKA expressing GFP infected in NMRI mouse assessed as increase of mouse survival at 100 mg/kg, po administered 24 hrs post infection (reference value: 6 to 7 days); assay type: functional
[12] = Volume of distribution in Balb/c mouse at 5 mg/kg, iv; assay type: ADME, organism-based; parameters: dose 5 mg/kg, route intravenous; settings: in vivo; summary of the method: as §1
[13] = Tmax in Balb/c mouse at 20 mg/kg, po; assay type: ADME, organism-based; parameters: dose 20 mg/kg, route oral; settings: in vivo; summary of the method: as §1
[14] = Apparent permeability across apical to basolateral side in human Caco2 cells by LC/MS analysis; assay type: ADME, cell-based; settings: Caco-2; summary of the method: as §5
[15] = test system: Plasmodium berghei; test: Antimalarial activity against Plasmodium berghei ANKA expressing GFP infected in NMRI mouse assessed as increase of mouse survival at 30 mg/kg, po administered 24 hrs post infection (reference value: 6 to 7 days); assay type: functional
[16] = test system: Mus musculus; test: AUC (0 to 24 hrs) in Balb/c mouse at 20 mg/kg, po; assay type: ADME, organism-based, Plasma; parameters: time < 24 hr, dose 20 mg/kg, route oral; settings: in vivo; summary of the method: as §1
[17] = Cmax in Balb/c mouse at 20 mg/kg, po; assay type: ADME, organism-based; parameters: dose 20 mg/kg, route oral; settings: in vivo; summary of the method: as §1
[18] = AUC (all) in Wistar rat at 30 mg/kg, po; assay type: ADME, organism-based; parameters: dose 30 mg/kg, route oral; settings: plasma
Summary of the method: (§6)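 Wistar rats, three per route. Dosed IV at 3 mg/kg or orally at 10, 30 or 100 mg/kg; the 100 mg/kg arm used a suspension, others a 2.5 mg/mL filtered 75% PEG300/25% D5W formulation. Six 100 μL blood samples serially per rat within 24 h. LC-MS/MS of plasma, noncompartmental parameters; F is dose-corrected AUCpo/AUCiv.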

[19] = Oral bioavailability in Wistar rat at 30 mg/kg; assay type: ADME, organism-based; settings: in vivo; summary of the method: as §6
[20] = Clearance in Wistar rat at 3 mg/kg, iv; assay type: ADME, organism-based; parameters: dose 3 mg/kg, route intravenous; settings: in vivo; summary of the method: as §6
[21] = as §2; assay type: ADME, organism-based; parameters: dose 10 mg/kg, route oral; settings: in vivo; summary of the method: as §3
[22] = Tmax in Wistar rat at 30 mg/kg, po; assay type: ADME, organism-based; parameters: dose 30 mg/kg, route oral; settings: in vivo; summary of the method: as §6
[23] = Tmax in Wistar rat at 10 mg/kg, po; assay type: ADME, organism-based; parameters: dose 10 mg/kg, route oral; settings: in vivo
[24] = Tmax in Wistar rat at 100 mg/kg, po; assay type: ADME, organism-based; parameters: dose 100 mg/kg, route oral; settings: in vivo; summary of the method: as §6
[25] = test system: Plasmodium berghei; test: Antimalarial activity against Plasmodium berghei ANKA expressing GFP infected in NMRI mouse assessed as increase of mouse survival at 30 mg/kg, po administered 24 hrs post infection qd for 3 days (reference value: 6 to 7 days); assay type: functional
[26] = target: Voltage-gated inwardly rectifying potassium channel KCNH2 (Homo sapiens, UniProt Q12809); test: Inhibition of human ERG channel expressed in CHO cells by patch clamp assay; assay type: cell-based
[27] = Half life in Wistar rat at 30 mg/kg, po; assay type: ADME, organism-based; parameters: dose 30 mg/kg, route oral; settings: in vivo; summary of the method: as §6
[28] = Cytotoxicity against mouse BA/F3 cells; assay type: cell-based; settings: baf3
[29] = Cmax in Wistar rat at 30 mg/kg, po; assay type: ADME, organism-based; parameters: dose 30 mg/kg, route oral; settings: in vivo; summary of the method: as §6
[30] = Cytotoxicity against human Hep2 cells; assay type: cell-based; settings: HEp-2 cells
[31] = Oral bioavailability in Wistar rat at 100 mg/kg; assay type: ADME, organism-based; settings: in vivo; summary of the method: as §6
[32] = AUC in Wistar rat at 3 mg/kg, iv; assay type: ADME, organism-based; parameters: dose 3 mg/kg, route intravenous; settings: plasma; summary of the method: as §6
[33] = AUC (all) in Wistar rat at 10 mg/kg, po; assay type: ADME, organism-based; parameters: dose 10 mg/kg, route oral; settings: plasma; summary of the method: as §6
[34] = Cytotoxicity against human 293T cells; assay type: cell-based; settings: HEK-293T cells
[35] = test system: Plasmodium berghei; test: Antimalarial activity against Plasmodium berghei ANKA expressing GFP infected in NMRI mouse assessed as reduction of parasite level in blood at 100 mg/kg, po administered 24 hrs post infection measured after 72 hrs post infection by flow cytometry; assay type: functional; parameters: scale not given: the % may be the effect or the level left
Summary of the method: (§7)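 Female NMRI mice (20–22 g, n=3) are infected i.v. with 2×10^7 P. berghei GFP ANKA-infected erythrocytes. Oral compound in 75% PEG300/25% D5W is given at 10 mL/kg, once at 24 h or daily at 24/48/72 h post-infection. Parasitemia is read by flow cytometry at 72 h (single dose) or 96 h (triple dose). Activity is % reduction of mean parasitemia versus untreated controls.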

[36] = test system: Rattus norvegicus; test: Dose normalized AUC (0 to 5 hrs) in Wistar rat at 10 mg/kg, po; assay type: ADME, organism-based; parameters: dose 10 mg/kg, route oral; settings: in vivo; summary of the method: as §3
[37] = test system: CHO; test: Cytotoxicity against CHO cells; assay type: cell-based, Cricetulus griseus; settings: chinese hamster
[38] = test system: Plasmodium berghei; test: Antimalarial activity against Plasmodium berghei ANKA expressing GFP infected in NMRI mouse assessed as reduction of parasite level in blood at 30 mg/kg, po administered 24 hrs post infection qd for 3 days measured after 96 hrs post infection by flow cytometry; assay type: functional; parameters: scale not given: the % may be the effect or the level left; summary of the method: as §7
[39] = test system: Plasmodium berghei; test: Antimalarial activity against Plasmodium berghei ANKA expressing GFP infected in po dosed NMRI mouse assessed as reduction of parasite level in blood administered 24 hrs post infection measured after 72 hrs post infection by flow cytometry; assay type: functional
[40] = test system: Plasmodium berghei; test: Antimalarial activity against Plasmodium berghei ANKA expressing GFP infected in NMRI mouse assessed as reduction of parasite level in blood at 30 mg/kg, po administered 24 hrs post infection measured after 72 hrs post infection by flow cytometry; assay type: functional; parameters: scale not given: the % may be the effect or the level left; summary of the method: as §7
[41] = Half life in Wistar rat at 3 mg/kg, iv; assay type: ADME, organism-based; parameters: dose 3 mg/kg, route intravenous; settings: in vivo; summary of the method: as §6
[42] = Half life in Wistar rat at 100 mg/kg, po; assay type: ADME, organism-based; parameters: dose 100 mg/kg, route oral; settings: in vivo; summary of the method: as §6
[43] = Cytotoxicity against human HuH7 cells; assay type: cell-based; settings: Huh-7 cells
[44] = AUC (all) in Wistar rat at 100 mg/kg, po; assay type: ADME, organism-based; parameters: dose 100 mg/kg, route oral; settings: plasma; summary of the method: as §6
[45] = Half life in Wistar rat at 10 mg/kg, po; assay type: ADME, organism-based; parameters: dose 10 mg/kg, route oral; settings: in vivo
[46] = Oral bioavailability in Wistar rat at 10 mg/kg; assay type: ADME, organism-based; settings: in vivo; summary of the method: as §6

Sequence of Voltage-gated inwardly rectifying potassium channel KCNH2 (Q12809 whole entry): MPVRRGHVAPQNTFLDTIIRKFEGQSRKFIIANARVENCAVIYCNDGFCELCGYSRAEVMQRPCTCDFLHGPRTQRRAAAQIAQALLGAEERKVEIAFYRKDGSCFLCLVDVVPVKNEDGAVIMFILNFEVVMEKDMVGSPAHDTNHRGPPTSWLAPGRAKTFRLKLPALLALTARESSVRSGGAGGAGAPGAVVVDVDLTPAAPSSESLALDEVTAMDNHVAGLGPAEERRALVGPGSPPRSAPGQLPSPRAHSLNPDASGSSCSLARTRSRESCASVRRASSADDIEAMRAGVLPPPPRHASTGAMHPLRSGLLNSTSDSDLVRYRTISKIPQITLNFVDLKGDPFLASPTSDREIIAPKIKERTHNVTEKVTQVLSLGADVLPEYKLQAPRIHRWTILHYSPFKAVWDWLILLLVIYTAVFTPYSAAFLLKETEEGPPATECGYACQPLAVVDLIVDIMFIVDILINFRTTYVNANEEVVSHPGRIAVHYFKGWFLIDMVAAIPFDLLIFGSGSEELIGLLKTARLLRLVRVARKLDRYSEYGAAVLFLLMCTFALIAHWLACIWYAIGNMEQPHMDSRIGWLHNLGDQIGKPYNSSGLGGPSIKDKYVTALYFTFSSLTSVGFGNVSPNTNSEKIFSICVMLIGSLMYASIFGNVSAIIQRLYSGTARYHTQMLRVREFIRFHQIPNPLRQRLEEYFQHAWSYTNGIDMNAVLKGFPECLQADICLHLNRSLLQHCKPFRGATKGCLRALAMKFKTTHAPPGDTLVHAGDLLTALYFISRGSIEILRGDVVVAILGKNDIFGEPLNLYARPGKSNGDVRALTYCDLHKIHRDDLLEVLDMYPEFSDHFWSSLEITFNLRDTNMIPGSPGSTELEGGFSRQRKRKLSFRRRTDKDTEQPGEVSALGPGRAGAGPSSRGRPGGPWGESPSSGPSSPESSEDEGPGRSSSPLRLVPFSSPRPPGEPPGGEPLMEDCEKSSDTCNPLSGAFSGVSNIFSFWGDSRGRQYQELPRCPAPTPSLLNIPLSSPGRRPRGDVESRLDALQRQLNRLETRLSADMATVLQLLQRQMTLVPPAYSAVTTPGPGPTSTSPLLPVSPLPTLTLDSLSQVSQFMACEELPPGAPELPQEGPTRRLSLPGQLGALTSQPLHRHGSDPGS

SMILES: Cc1ccc(Nc2c(-c3ccc(F)cc3)nc3n2CCN(C(=O)C(C)(C)N)C3(C)C)cc1
- AUC [1]: 7.607 µM·h
- clearance [2]: 36.1 mL/min/kg
- Cmax [3]: BLD
- half-life [4]: 18 h
- permeability [5]: 99.5%
- F [6]: 107%
- EC50 [7]: 2 nM
- EC50 [8]: 4 nM
- Papp B→A [9]: 2.37 ×10⁻⁶ cm/s
- half-life [10]: 14.5 h
- Survival [11]: 16.7 days
- Vd [12]: 7.5 L/kg
- Tmax [13]: 1 h
- Papp A→B [14]: 3.5 ×10⁻⁶ cm/s
- Survival [15]: 15.3 days
- AUC [16]: 32.409 µM·h
- Cmax [17]: 1640 nM

SMILES: CC1(C)c2nc(-c3ccc(F)cc3)c(Nc3ccc(F)cc3)n2CCN1C(=O)CN [GANAPLACIDE]
- AUC [1]: 4.119 µM·h
- AUC [18]: 7.34 µM·h
- bioavailability [19]: 40%
- clearance [20]: 67.5 mL/min/kg
- clearance [2]: 49.2 mL/min/kg
- Cmax ([21]; Wistar): 126 nM
- Cmax [21]: 91 nM
- Tmax [22]: 4.3 h
- Tmax [23]: 1.5 h
- Tmax [24]: 8 h
- half-life [4]: 2 h
- Survival [25]: 17.7 days
- permeability [5]: 51.8%
- IC50 [26]: 13400 nM
- F [6]: 74%
- half-life [27]: 6.3 h
- CC50 [28]: > 12000 nM
- Cmax [29]: 580 nM
- EC50 [7]: 10 nM
- EC50 [8]: 6 nM
- CC50 [30]: > 12000 nM
- Papp B→A [9]: 2.99 ×10⁻⁶ cm/s
- bioavailability [31]: 57%
- half-life [10]: 4.35 h
- AUC [32]: 1.83 µM·h
- AUC [33]: 0.974 µM·h
- CC50 [34]: > 12000 nM
- Survival [11]: 14 days
- Activity [35]: 99.4%
- AUC/dose [36]: 1.2 min.ug/ml/(mg/kg)
- CC50 [37]: > 12000 nM
- Vd [12]: 10.2 L/kg
- Tmax [13]: 1 h
- Activity [38]: 99.8%
- ED99 [39]: 2.2 mg/kg
- Papp A→B [14]: 1.26 ×10⁻⁶ cm/s
- Activity [40]: 99.5%
- Survival [15]: 16.3 days
- half-life [41]: 4.6 h
- half-life [42]: 8.4 h
- AUC [16]: 12.155 µM·h
- Cmax [17]: 1540 nM
- CC50 [43]: > 12000 nM
- AUC [44]: 34.9 µM·h
- half-life [45]: 4.7 h
- bioavailability [46]: 20%
